# Experimental data taken from publication PMC3680915 (Biochemistry, 2013).
# Entries after “also recorded” stand apart in the source; their conditions may differ.
# Assays:
# Type in all cases: biochemical, bovine
# [1] = target: T1, NADH:ubiquinone oxidoreductase (complex I) (Bos taurus, UniProt P25708); assay: NADH:HAR oxidoreduction
# [2] = target: T1, NADH:ubiquinone oxidoreductase (complex I); assay: NADH:FeCN oxidoreduction; conditions: 0.1 mM NADH, 1 mM FeCN, pH 7.5, 32 °C
# [3] = target: T1, NADH:ubiquinone oxidoreductase (complex I); assay: NADH:APAD+ transhydrogenation
# [4] = target: T1, NADH:ubiquinone oxidoreductase (complex I); assay: Kinetic isotope effect in NAD; conditions: 1 mM FeCN, pH 7.5, 32 °C
# [5] = target: T1, NADH:ubiquinone oxidoreductase (complex I); assay: Kinetic isotope effect in NAD; conditions: 3.5 mM HAR, pH 7.5, 32 °C
# In short: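 Bovine heart complex I with hexaammineruthenium(III) as acceptor, at 32 °C. Donor concentration series used NADH, [4R-2H]NADH, [4S-2H]NADH, APADH and [4S-2H]APADH in 20 mM Tris-HCl pH 7.5. pH dependence was measured with NADH versus [4S-2H]NADH at 0.1 mM. Reactions were enzyme-initiated and read at 340–380 nm (ε 4.81 mM–1 cm–1). Background-subtracted initial rates over ~15 s; mean of ≥3 measurements.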
Compound,IC50 [1],IC50 for inhibition of the FeCN reaction [2],IC50 for inhibition of the FeCN reaction ([2]; listed as Adenosine),IC50 [3],"IC50 for inhibition of the HAR reaction ([1]; 0.1 mM NADH, 3.5 mM HAR, pH 7.5, 32 °C)","IC50 for inhibition of the APAD+ reaction ([3]; 0.1 mM NADH, 1 mM APAD+, pH 7.5, 32 °C)",KIE in the APAD(H/D):FeCN reaction [4],KIE in the APAD(H/D):HAR reaction [5]
Nc1ncnc2c1ncn2[C@@H]1O[C@H](CO)[C@@H](O)[C@H]1O [adenosine],7 mM,no inhibition ^b,no discernible inhibition,10 mM,,,,
"NC(=O)c1ccc[n+]([C@@H]2O[C@H](COP(=O)([O-])O)[C@@H](O)[C@H]2O)c1 [NMN^+, nicotinamide mononucleotide]",,does not inhibit; also recorded: no inhibition,,,does not inhibit; also recorded: no inhibition,does not inhibit; also recorded: no inhibition,,
"[2H]C1C=CN(C2OC(COP(=O)(O)OP(=O)(O)OCC3OC(n4cnc5c(N)ncnc54)C(O)C3O)C(O)C2O)C=C1C(C)=O (stereo not drawn) [S-APADD, [4S-^2H]APADH]",,,,,,,~6.5,~3.5
